Data on 21 compounds can be found in ChEMBL document CHEMBL1133874, “Synthesis of N(1)-substituted analogues of (2R,4R)-4-amino-pyrrolidine-2,4-dicarboxylic acid as agonists, partial agonists, and antagonists of group II metabotropic glutamate receptors” (Bioorg Med Chem Lett, 2001).

The structures appear in SMILES notation.

One may read the IC50 as the point on the concentration scale where inhibition reaches its midpoint. High values mean weaker potency, low ones greater potency. For orientation: EC50 means the midpoint of the concentration-response curve. A higher EC50 goes with a need for much substance.

In the first experiment the target is T1, Metabotropic glutamate receptor 3 (Rattus norvegicus, UniProt P31422). The experiment in a line: Inhibitory concentration required for antagonistic activity at Metabotropic glutamate receptor 3. The format is functional.
T1 sequence (P31422 whole entry): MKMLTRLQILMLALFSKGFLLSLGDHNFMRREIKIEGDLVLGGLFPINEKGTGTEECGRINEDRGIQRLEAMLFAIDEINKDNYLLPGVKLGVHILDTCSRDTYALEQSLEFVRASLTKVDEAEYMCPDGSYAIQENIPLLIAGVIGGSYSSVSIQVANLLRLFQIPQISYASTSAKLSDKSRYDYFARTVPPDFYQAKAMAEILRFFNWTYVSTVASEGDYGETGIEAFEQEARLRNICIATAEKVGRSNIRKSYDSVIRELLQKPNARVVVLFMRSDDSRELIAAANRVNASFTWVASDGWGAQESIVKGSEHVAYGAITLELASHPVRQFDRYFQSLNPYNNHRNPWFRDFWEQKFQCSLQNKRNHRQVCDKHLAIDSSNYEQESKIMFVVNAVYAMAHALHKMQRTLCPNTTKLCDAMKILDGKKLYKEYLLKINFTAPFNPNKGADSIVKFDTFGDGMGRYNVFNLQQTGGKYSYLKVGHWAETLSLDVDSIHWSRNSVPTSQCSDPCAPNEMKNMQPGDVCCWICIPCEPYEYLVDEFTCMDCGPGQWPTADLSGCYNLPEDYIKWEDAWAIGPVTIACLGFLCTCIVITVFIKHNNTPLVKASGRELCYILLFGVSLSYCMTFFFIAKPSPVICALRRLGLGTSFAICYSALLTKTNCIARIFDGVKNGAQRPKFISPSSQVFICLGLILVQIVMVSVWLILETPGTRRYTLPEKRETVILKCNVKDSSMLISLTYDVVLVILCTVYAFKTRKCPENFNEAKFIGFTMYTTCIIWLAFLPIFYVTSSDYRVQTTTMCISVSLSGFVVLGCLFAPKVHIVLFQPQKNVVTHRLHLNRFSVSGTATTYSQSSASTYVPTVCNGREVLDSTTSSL
The compound `N[C@]1(C(=O)O)C[C@H](C(=O)O)N(Cc2cccc([N+](=O)[O-])c2)C1` registered an IC50 of 93 µM.
On the same count and under the same terms, as for `CC(N)(C(=O)O)C1CC1C(=O)O` (configuration not stated), the figure is 68 µM.
Still for that read-out and setting: for `CC(N)(C(=O)O)c1ccc(C(=O)O)cc1` (configuration not stated) the value was 270 µM.
The same measure, in the same setting: as for `COc1ccc(CN2C[C@@](N)(C(=O)O)C[C@@H]2C(=O)O)cc1`, the figure is 190 µM; as for `N[C@]1(C(=O)O)C[C@H](C(=O)O)N(Cc2ccccc2O)C1`, 27 µM.
For `Cl.Cl.N[C@]1(C(=O)O)C[C@H](C(=O)O)N(Cc2ccccc2C#Cc2ccccc2)C1`, the 50% inhibitory concentration (IC50) stood at 23 µM.
Same read-out and setting: for `N[C@]1(C(=O)O)C[C@H](C(=O)O)N(C(C(=O)O)c2ccccc2)C1` (some centres not stated) the value was 21 µM.

The target of another experiment is T2, Metabotropic glutamate receptor 2 (Rattus norvegicus, UniProt P31421). The experiment in a line: Inhibitory concentration required for antagonistic activity at Metabotropic glutamate receptor 2. The format is functional. The procedure, abridged: (§1)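 Antagonism at mGluR2 stably expressed in CHO cells, tested against 2 μM glutamate and read as forskolin-induced cAMP formation. Dose-response curves; means ± SEM from at least three experiments run in triplicate.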
T2 sequence (P31421 whole entry): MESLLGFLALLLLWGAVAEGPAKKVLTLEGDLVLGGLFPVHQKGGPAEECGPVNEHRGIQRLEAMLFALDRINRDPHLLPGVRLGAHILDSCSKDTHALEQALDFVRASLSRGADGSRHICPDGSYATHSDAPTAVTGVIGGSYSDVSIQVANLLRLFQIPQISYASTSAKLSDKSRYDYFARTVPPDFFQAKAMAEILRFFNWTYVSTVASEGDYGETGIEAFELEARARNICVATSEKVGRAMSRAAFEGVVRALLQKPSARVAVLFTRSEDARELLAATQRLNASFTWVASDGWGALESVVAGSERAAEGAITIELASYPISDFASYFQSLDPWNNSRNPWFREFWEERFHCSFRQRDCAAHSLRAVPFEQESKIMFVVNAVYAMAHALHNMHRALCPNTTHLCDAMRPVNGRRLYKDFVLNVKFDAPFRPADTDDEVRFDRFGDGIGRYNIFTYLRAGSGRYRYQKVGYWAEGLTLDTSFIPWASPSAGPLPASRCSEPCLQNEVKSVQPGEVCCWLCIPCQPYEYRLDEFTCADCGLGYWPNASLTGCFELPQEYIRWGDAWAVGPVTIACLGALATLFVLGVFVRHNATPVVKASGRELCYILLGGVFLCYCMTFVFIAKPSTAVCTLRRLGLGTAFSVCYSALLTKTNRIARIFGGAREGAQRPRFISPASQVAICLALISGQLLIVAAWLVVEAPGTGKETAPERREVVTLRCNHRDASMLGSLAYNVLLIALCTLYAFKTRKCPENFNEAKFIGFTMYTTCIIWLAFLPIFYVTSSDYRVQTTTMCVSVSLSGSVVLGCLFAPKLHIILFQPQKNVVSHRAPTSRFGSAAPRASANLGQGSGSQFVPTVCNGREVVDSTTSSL
The compound `CC(N)(C(=O)O)c1ccc(C(=O)O)cc1` (configuration not stated) came in with an IC50 of 290 µM.

The target in the next experiment is T1, Metabotropic glutamate receptor 3. Put plainly: Effective concentration required for partial agonistic activity at Metabotropic glutamate receptor 3; Partial agonist. The format is functional. An outline of the steps:
(§2)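 Agonist activity at mGluR3, stably expressed in CHO cells together with a chimeric construct. Dose-response curves; means ± SEM from at least three experiments run in triplicate.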
For the compound `N[C@]1(C(=O)O)C[C@H](C(=O)O)N(Cc2ccc(O)cc2)C1`, the EC50 was determined as 7.5 µM.

Another experiment deals with T2, Metabotropic glutamate receptor 2. The experiment in a line: Effective concentration required for partial agonistic activity at Metabotropic glutamate receptor 2; Partial agonist. The format is functional.
In turn, `Cl.Cl.Cl.Nc1ccc(CN2C[C@@](N)(C(=O)O)C[C@@H]2C(=O)O)cc1` displayed an EC50 of 2300 nM.
Same read-out and setting: as for `Cl.Cl.N[C@]1(C(=O)O)C[C@H](C(=O)O)N(Cc2ccc(C(=O)O)cc2)C1`, the figure is 4700 nM; as for `Cl.Cl.N[C@]1(C(=O)O)C[C@H](C(=O)O)N(CC(=O)O)C1`, 610 nM.

The target in the next experiment is T1, Metabotropic glutamate receptor 3. The experiment in a line: Inhibitory concentration required for antagonistic activity at Metabotropic glutamate receptor 3; Not active. In kind it is functional.
Take `Cl.Cl.N[C@]1(C(=O)O)C[C@H](C(=O)O)N(Cc2cccc(O)c2)C1`: the IC50 entry was “Not Active”.
On the same count and under the same terms, as for `Cl.Cl.N[C@]1(C(=O)O)C[C@H](C(=O)O)N(Cc2ccc([N+](=O)[O-])cc2)C1`, the entry is “Not Active”.
Turning to `Cl.Cl.Cl.Nc1ccccc1CN1C[C@@](N)(C(=O)O)C[C@@H]1C(=O)O`, the IC50 result is “Not Active”.
With `Cl.Cl.N[C@]1(C(=O)O)C[C@H](C(=O)O)N(Cc2cccc(C(=O)O)c2)C1`, the 50% inhibitory concentration (IC50) entry is on record as “Not Active”.
Still for that read-out and setting: as for `Cl.Cl.N[C@]1(C(=O)O)C[C@H](C(=O)O)N(Cc2ccccc2C(=O)O)C1`, the entry is “Not Active”; as for `Cl.Cl.Cl.Nc1ccc(CN2C[C@@](N)(C(=O)O)C[C@@H]2C(=O)O)cc1`, “Not Active”; as for `Cl.Cl.N[C@]1(C(=O)O)C[C@H](C(=O)O)N(Cc2cc([N+](=O)[O-])cc([N+](=O)[O-])c2)C1`, “Not Active”.
Still for that read-out and setting: as for `Cl.Cl.N[C@]1(C(=O)O)C[C@H](C(=O)O)N(Cc2ccc(C(=O)O)cc2)C1`, the entry is “Not Active”; as for `Cl.Cl.N[C@]1(C(=O)O)C[C@H](C(=O)O)N(CC(=O)O)C1`, “Not Active”.

The next experiment deals with T2, Metabotropic glutamate receptor 2. Put plainly: Effective concentration required for agonistic activity at Metabotropic glutamate receptor 2; Not active. In kind it is functional.
As to `Cl.Cl.N[C@]1(C(=O)O)C[C@H](C(=O)O)N(Cc2cccc(C(=O)O)c2)C1`, the EC50 entry was “Not Active”.
Same read-out and setting: as for `Cl.Cl.N[C@]1(C(=O)O)C[C@H](C(=O)O)N(Cc2cc([N+](=O)[O-])cc([N+](=O)[O-])c2)C1`, the entry is “Not Active”.

For the next experiment, the target named is T3, Metabotropic glutamate receptor 6 (Rattus norvegicus, UniProt P35349). Put plainly: Effective concentration for agonistic activity at Metabotropic glutamate receptor 6; Not active. The format is functional.
T3 sequence (P35349 whole entry): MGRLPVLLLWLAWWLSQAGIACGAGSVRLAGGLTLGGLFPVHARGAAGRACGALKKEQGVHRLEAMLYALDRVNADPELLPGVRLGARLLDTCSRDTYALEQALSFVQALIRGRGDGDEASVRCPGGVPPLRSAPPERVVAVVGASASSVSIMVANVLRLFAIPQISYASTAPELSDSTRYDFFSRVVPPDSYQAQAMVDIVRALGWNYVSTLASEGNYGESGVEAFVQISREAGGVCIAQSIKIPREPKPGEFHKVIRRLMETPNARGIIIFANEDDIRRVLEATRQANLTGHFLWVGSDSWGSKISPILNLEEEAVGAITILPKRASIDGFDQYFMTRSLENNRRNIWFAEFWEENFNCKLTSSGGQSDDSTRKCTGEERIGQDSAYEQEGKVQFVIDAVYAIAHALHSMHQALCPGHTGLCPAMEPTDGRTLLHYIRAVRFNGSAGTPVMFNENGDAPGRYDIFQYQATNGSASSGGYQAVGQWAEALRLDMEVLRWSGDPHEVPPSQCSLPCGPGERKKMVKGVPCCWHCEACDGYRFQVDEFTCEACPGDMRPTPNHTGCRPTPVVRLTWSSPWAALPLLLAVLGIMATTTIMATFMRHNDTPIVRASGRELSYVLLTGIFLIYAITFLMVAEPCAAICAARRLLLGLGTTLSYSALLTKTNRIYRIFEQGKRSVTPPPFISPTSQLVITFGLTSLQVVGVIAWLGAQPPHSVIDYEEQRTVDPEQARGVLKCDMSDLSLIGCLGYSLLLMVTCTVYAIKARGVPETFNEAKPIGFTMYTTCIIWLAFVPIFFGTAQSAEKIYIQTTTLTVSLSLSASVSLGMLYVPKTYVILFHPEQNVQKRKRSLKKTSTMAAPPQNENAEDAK
As to `Cl.Cl.N[C@]1(C(=O)O)C[C@H](C(=O)O)N(Cc2cccc(O)c2)C1`, the EC50 entry was “Not Active”.
On the same count and under the same terms, for `Cl.Cl.N[C@]1(C(=O)O)C[C@H](C(=O)O)N(Cc2ccc([N+](=O)[O-])cc2)C1` the value was “Not Active”.
The same measure, in the same setting: for `Cl.Cl.Cl.Nc1ccccc1CN1C[C@@](N)(C(=O)O)C[C@@H]1C(=O)O` the value was “Not Active”; for `CC(N)(C(=O)O)C1CC1C(=O)O` (configuration not stated), “Not Active”; for `CC(N)(C(=O)O)c1ccc(C(=O)O)cc1` (configuration not stated), “Not Active”.
`Cl.Cl.N[C@]1(C(=O)O)C[C@H](C(=O)O)N(Cc2ccccc2C(=O)O)C1`: the EC50 entry is listed as “Not Active”.
Still for that read-out and setting: for `Cl.Cl.Cl.Nc1ccc(CN2C[C@@](N)(C(=O)O)C[C@@H]2C(=O)O)cc1` the value was “Not Active”; for `Cl.Cl.N[C@]1(C(=O)O)C[C@H](C(=O)O)N(Cc2ccccc2C#Cc2ccccc2)C1`, “Not Active”; for `N[C@@]1(C(=O)O)CN[C@@H](C(=O)O)C1`, “Not Active”.
On the same count and under the same terms, for `Cl.Cl.Cl.N[C@]1(C(=O)O)C[C@H](C(=O)O)N(Cc2ccccn2)C1` the value was “Not Active”; for `Cl.Cl.N[C@]1(C(=O)O)C[C@H](C(=O)O)N(CC(=O)O)C1`, “Not Active”.

Another experiment has as its target T2, Metabotropic glutamate receptor 2. Put plainly: Effective concentration required for agonistic activity at Metabotropic glutamate receptor 2. The format is functional.
`N[C@]1(C(=O)O)C[C@H](C(=O)O)N(Cc2ccccc2[N+](=O)[O-])C1`: the EC50 was found to be 4 µM.
The same measure, in the same setting: as for `Cl.Cl.N[C@]1(C(=O)O)C[C@H](C(=O)O)N(Cc2cccc(O)c2)C1`, the figure is 950 µM; as for `Cl.Cl.N[C@]1(C(=O)O)C[C@H](C(=O)O)N(Cc2ccc([N+](=O)[O-])cc2)C1`, 160 µM; as for `Cl.Cl.Cl.Nc1ccccc1CN1C[C@@](N)(C(=O)O)C[C@@H]1C(=O)O`, 35 µM.
Turning to `N[C@]1(C(=O)O)C[C@H](C(=O)O)N(Cc2ccc(O)cc2)C1`, the EC50 was 24 µM.
Still for that read-out and setting: for `Cl.Cl.N[C@]1(C(=O)O)C[C@H](C(=O)O)N(Cc2ccccc2C(=O)O)C1` the value was 33 µM; for `N[C@]1(C(=O)O)C[C@H](C(=O)O)N(Cc2ccccc2O)C1`, 6.1 µM.
The compound `N[C@@]1(C(=O)O)CN[C@@H](C(=O)O)C1` displayed an EC50 of 0.48 µM.
With `Cl.Cl.Cl.N[C@]1(C(=O)O)C[C@H](C(=O)O)N(Cc2ccccn2)C1`, the midpoint of the response, the EC50, lay at 37 µM.

For another experiment the target is unchanged. Put plainly: Inhibitory concentration required for antagonistic activity at Metabotropic glutamate receptor 2; Not active. In kind it is functional. The procedure, abridged:
as §1
As to `Cl.Cl.N[C@]1(C(=O)O)C[C@H](C(=O)O)N(Cc2cccc(C(=O)O)c2)C1`, the IC50 entry was “Not Active”.
In the case of `Cl.Cl.N[C@]1(C(=O)O)C[C@H](C(=O)O)N(Cc2cc([N+](=O)[O-])cc([N+](=O)[O-])c2)C1`, the half-maximal inhibitory concentration (IC50) entry is “Not Active”.

A further experiment deals with T1, Metabotropic glutamate receptor 3. Put plainly: Effective concentration required for agonistic activity at Metabotropic glutamate receptor 3; Not active. In kind it is functional. An outline of the steps: as §2
For `Cl.Cl.N[C@]1(C(=O)O)C[C@H](C(=O)O)N(Cc2cccc(O)c2)C1`, the EC50 result is given as “Not Active”.
Same read-out and setting: as for `Cl.Cl.N[C@]1(C(=O)O)C[C@H](C(=O)O)N(Cc2ccc([N+](=O)[O-])cc2)C1`, the entry is “Not Active”.
On the same count and under the same terms, as for `Cl.Cl.Cl.Nc1ccccc1CN1C[C@@](N)(C(=O)O)C[C@@H]1C(=O)O`, the entry is “Not Active”; as for `Cl.Cl.N[C@]1(C(=O)O)C[C@H](C(=O)O)N(Cc2cccc(C(=O)O)c2)C1`, “Not Active”; as for `Cl.Cl.N[C@]1(C(=O)O)C[C@H](C(=O)O)N(Cc2ccccc2C(=O)O)C1`, “Not Active”.
On the same count and under the same terms, as for `Cl.Cl.Cl.Nc1ccc(CN2C[C@@](N)(C(=O)O)C[C@@H]2C(=O)O)cc1`, the entry is “Not Active”.
As to `Cl.Cl.N[C@]1(C(=O)O)C[C@H](C(=O)O)N(Cc2cc([N+](=O)[O-])cc([N+](=O)[O-])c2)C1`, the half-maximal effective concentration (EC50) entry is “Not Active”.
On the same count and under the same terms, for `Cl.Cl.N[C@]1(C(=O)O)C[C@H](C(=O)O)N(Cc2ccc(C(=O)O)cc2)C1` the value was “Not Active”; for `Cl.Cl.N[C@]1(C(=O)O)C[C@H](C(=O)O)N(CC(=O)O)C1`, “Not Active”.

For a further experiment, the target named is T3, Metabotropic glutamate receptor 6. Put plainly: Effective concentration required for agonistic activity at Metabotropic glutamate receptor 6. The format is functional.
In the case of `N[C@]1(C(=O)O)C[C@H](C(=O)O)N(Cc2cccc([N+](=O)[O-])c2)C1`, the EC50 amounted to 100 µM.
Take `N[C@]1(C(=O)O)C[C@H](C(=O)O)N(Cc2ccccc2[N+](=O)[O-])C1`: the 50% effective concentration (EC50) was 110 µM.
Still for that read-out and setting: for `Cl.Cl.N[C@]1(C(=O)O)C[C@H](C(=O)O)N(Cc2cccc(C(=O)O)c2)C1` the value was 57 µM; for `N[C@]1(C(=O)O)C[C@H](C(=O)O)N(Cc2ccc(O)cc2)C1`, 74 µM.
The same measure, in the same setting: as for `COc1ccc(CN2C[C@@](N)(C(=O)O)C[C@@H]2C(=O)O)cc1`, the figure is 320 µM.
The compound `Cl.Cl.N[C@]1(C(=O)O)C[C@H](C(=O)O)N(Cc2cc([N+](=O)[O-])cc([N+](=O)[O-])c2)C1` registered an EC50 of 210 µM.
Still for that read-out and setting: as for `N[C@]1(C(=O)O)C[C@H](C(=O)O)N(C(C(=O)O)c2ccccc2)C1` (some centres not stated), the figure is 22 µM; as for `N[C@]1(C(=O)O)C[C@H](C(=O)O)N(Cc2ccccc2Br)C1`, 310 µM.
In the case of `Cl.Cl.N[C@]1(C(=O)O)C[C@H](C(=O)O)N(Cc2ccc(C(=O)O)cc2)C1`, the midpoint of the response, the EC50, lay at 58 µM.

For the next experiment the target is unchanged. The experiment in a line: Effective concentration required for partial agonistic activity at Metabotropic glutamate receptor 6; Partial agonist. The format is functional.
Compound `N[C@]1(C(=O)O)C[C@H](C(=O)O)N(Cc2ccccc2O)C1` displayed an EC50 of 88 µM.

In the next experiment the target is T1, Metabotropic glutamate receptor 3. The experiment in a line: Effective concentration required for agonistic activity at Metabotropic glutamate receptor 3. In kind it is functional. An outline of the steps: as §2
As for `N[C@]1(C(=O)O)C[C@H](C(=O)O)N(Cc2ccccc2[N+](=O)[O-])C1`, the EC50 worked out at 6.8 µM.
As for `N[C@@]1(C(=O)O)CN[C@@H](C(=O)O)C1`, the EC50 turned out to be 1.7 µM.
`Cl.Cl.Cl.N[C@]1(C(=O)O)C[C@H](C(=O)O)N(Cc2ccccn2)C1` yielded an EC50 of 37 µM.
